From ChEMBL document CHEMBL1153304, “2,4-Diaminopyridine delta-opioid receptor agonists and their associated hERG pharmacology” (Bioorg Med Chem Lett, 2009)
pEC50, pKi: −log10 of the molar value. The source made the active and inactive calls. The calls are words filed in the database; no cut-off is given here.

Assays:
Canis familiaris = organism: Canis familiaris; experiment: Effect on QTC prolongation in Beagle dog at 291 nM free plasma concentration; assay type: functional, organism-based; conditions: Canis lupus familiaris
Clearance in rat = conditions: in vivo
Rattus norvegicus = organism: Rattus norvegicus; experiment: Inhibition of neuropathic pain in rat electromyography model; assay type: functional
How it was run: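 Rat electromyography (EMG) pain model. Agonist given by infusion protocol (bolus + continuous infusion) at 76 µg/kg + 72 µg/kg/hr, 240 µg/kg + 290 µg/kg/hr, or 660 µg/kg + 920 µg/kg/hr to reach target plasma levels. Mean free plasma concentration measured at each dose. Read-out: EMG response inhibition relative to control animals.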

[1] = Metabolic stability in human liver microsomes assessed as intrinsic clearance; assay type: ADME, Microsome
[2] = biological target: T1, Delta-type opioid receptor (Homo sapiens, UniProt P41143); experiment: Agonist activity at delta opioid receptor expressed in CHO cells assessed as inhibition of forskolin-stimulated cAMP production by ALPHAscreen assay; assay type: functional, cell-based
T1 sequence (P41143 whole entry): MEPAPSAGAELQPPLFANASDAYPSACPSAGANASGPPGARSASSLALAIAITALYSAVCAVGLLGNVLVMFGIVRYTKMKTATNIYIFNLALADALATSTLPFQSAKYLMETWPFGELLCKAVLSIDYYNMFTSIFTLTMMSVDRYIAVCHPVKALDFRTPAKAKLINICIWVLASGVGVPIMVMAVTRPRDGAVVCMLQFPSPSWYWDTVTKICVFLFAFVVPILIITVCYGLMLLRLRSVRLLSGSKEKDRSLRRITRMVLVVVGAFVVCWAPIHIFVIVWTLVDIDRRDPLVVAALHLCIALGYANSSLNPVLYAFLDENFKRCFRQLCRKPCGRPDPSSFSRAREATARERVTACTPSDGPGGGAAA
How it was run: (§1)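 CHO cells stably expressing a Flp-In delta opioid receptor construct, grown in DMEM/F12 with 2 mM L-glutamine, 500 µg/ml hygromycin and 10% heat-inactivated FBS. Cells resuspended at 8000 cells/well in HEPES pH 7.4/HBSS buffer with 0.1% BSA, 10 mM MgCl2 and 0.5 mM IBMX. Forskolin 20 µM final, 30 min. cAMP read by ALPHAscreen with biotin-cAMP competition after overnight incubation. EC50 from percentage agonist activity.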

[3] = Selectivity for human recombinant DOR over mu opioid receptor
[4] = biological target: Voltage-gated inwardly rectifying potassium channel KCNH2 (Homo sapiens, UniProt Q12809); experiment: Inhibition of human ERG
Chain of Voltage-gated inwardly rectifying potassium channel KCNH2 (Q12809 whole entry): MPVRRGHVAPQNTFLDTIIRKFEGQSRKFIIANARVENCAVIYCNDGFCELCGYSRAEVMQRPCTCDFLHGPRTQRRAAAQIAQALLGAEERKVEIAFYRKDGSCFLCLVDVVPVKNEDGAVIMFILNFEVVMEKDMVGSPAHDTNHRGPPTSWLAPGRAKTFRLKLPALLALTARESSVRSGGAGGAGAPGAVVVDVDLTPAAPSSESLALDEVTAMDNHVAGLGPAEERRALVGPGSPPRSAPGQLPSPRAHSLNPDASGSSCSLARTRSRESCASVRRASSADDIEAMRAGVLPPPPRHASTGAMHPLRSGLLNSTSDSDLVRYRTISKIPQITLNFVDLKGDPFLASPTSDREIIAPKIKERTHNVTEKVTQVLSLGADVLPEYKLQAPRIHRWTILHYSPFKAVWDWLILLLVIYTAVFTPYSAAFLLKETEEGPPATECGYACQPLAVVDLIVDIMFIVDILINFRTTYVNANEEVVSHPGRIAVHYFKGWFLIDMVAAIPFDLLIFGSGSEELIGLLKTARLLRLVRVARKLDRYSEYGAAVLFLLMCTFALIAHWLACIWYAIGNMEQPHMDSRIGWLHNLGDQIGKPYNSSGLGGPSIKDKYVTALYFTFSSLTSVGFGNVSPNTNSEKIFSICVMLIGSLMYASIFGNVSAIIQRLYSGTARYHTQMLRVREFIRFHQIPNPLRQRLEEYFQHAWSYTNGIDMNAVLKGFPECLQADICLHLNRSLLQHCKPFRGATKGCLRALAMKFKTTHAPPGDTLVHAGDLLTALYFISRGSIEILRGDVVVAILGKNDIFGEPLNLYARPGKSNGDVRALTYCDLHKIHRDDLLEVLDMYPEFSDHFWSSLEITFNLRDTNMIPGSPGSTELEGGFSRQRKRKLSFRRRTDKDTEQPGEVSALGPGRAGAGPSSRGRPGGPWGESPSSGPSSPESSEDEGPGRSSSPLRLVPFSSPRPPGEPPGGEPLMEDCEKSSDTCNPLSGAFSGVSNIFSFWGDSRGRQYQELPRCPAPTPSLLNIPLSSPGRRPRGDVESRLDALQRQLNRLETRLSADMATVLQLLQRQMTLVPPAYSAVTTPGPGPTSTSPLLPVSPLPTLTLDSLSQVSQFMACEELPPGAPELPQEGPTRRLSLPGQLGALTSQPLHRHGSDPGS

[5] = biological target: T1, Delta-type opioid receptor; experiment: Agonist activity at human recombinant delta opioid receptor expressed in CHO cells assessed as inhibition of forskolin-stimulated cAMP production by ALPHAscreen assay relative to BW373U86; assay type: functional, cell-based; how it was run: as §1
Mu-type opioid receptor = Mu-type opioid receptor (Homo sapiens, UniProt P35372); experiment: Agonist activity at mu opioid receptor; assay type: functional
Chain of Mu-type opioid receptor (P35372 whole entry): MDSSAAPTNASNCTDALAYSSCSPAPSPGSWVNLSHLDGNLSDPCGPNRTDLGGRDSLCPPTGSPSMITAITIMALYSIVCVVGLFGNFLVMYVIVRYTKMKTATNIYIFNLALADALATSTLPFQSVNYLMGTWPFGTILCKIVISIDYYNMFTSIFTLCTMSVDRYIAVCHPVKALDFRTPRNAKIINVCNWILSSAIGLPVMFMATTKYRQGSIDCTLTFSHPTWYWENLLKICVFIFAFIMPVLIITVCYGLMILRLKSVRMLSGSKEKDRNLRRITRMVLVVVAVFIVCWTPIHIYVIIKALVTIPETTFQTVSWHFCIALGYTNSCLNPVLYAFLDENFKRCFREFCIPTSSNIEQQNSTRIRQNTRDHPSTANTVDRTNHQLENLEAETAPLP

CN(C)C(=O)[C@H]1CC2(CCN(c3cc(N)ccn3)CC2)c2ccccc21
Activity (Canis familiaris): Active | clearance (Clearance in rat): > 70 mL/min/kg | inhibition (INH) (Rattus norvegicus): 60% | microsomal CLint [1]: < 7 µL/min/mg | pEC50 [2]: 7.57 | fold change (FC) [3]: 50

Nc1ccnc(N2CCC(NC(=O)[C@@H]3CCCO3)(c3ccccc3)CC2)c1
microsomal CLint [1]: 13 µL/min/mg | pEC50 [2]: 6.77 | fold change (FC) [3]: 50

Nc1ccnc(N2CCC3(CC2)OCc2ccccc23)c1
pEC50 [2]: 6.51 | fold change (FC) [3]: 50

Nc1ccnc(N2CCC(NC(=O)c3ccccn3)(c3ccccc3)CC2)c1
pKi [4]: 6.26 | microsomal CLint [1]: 14 µL/min/mg | pEC50 [2]: 7.22 | fold change (FC) [3]: 50

Nc1ccnc(N2CCC(C(=O)Nc3ccc4ccccc4n3)(c3ccccc3)CC2)c1
microsomal CLint [1]: 22 µL/min/mg | pEC50 [2]: 8.30

Nc1ccnc(N2CCC(N(C(=O)C3CC3)c3ccccn3)CC2)c1
microsomal CLint [1]: < 7 µL/min/mg

Nc1ccnc(N2CCC(C(=O)N3CCc4ccccc4C3)(c3ccccc3)CC2)c1
microsomal CLint [1]: 46 µL/min/mg | pEC50 [2]: 7.89 | fold change (FC) [3]: 50

COc1cccc(C2(C)CN(c3cc(N)ccn3)C2)c1
pKi [4]: 5.74 | pEC50 [2]: 6.07 | fold change (FC) [3]: 2

Nc1ccnc(N2CCC3(CC2)OC(c2ccccc2)c2ccccc23)c1 (stereo unspecified)
pKi [4]: 7.74 | microsomal CLint [1]: 10 µL/min/mg | pEC50 [2]: 7.23 | fold change (FC) [3]: 50

Nc1ccnc(N2CCC(N(C(=O)C3CCCCC3)c3ccccn3)CC2)c1
microsomal CLint [1]: 80 µL/min/mg

COc1ccc(C(=O)NC2(c3ccccc3)CCN(c3cc(N)ccn3)CC2)cc1Cl
pKi [4]: 6.46 | microsomal CLint [1]: 69 µL/min/mg | pEC50 [2]: 7.23 | fold change (FC) [3]: 50

COc1ccc(CNC(=O)C2(c3ccccc3)CCN(c3cc(N)ccn3)CC2)cc1
microsomal CLint [1]: 40 µL/min/mg | pEC50 [2]: 7.77 | fold change (FC) [3]: 50

COc1ccc(-n2c(=O)n(C3CCN(c4cc(N)ccn4)CC3)c3ncccc32)cc1
pKi [4]: 6.06 | microsomal CLint [1]: 23 µL/min/mg

CCN(CC)C(=O)[C@H]1OC2(CCN(c3cc(N)ccn3)CC2)c2ccccc21
pKi [4]: < 5.00 | microsomal CLint [1]: 13 µL/min/mg | pEC50 [2]: 7.92 | fold change (FC) [3]: 50

Nc1ccnc(N2CCC(n3c(=O)n(CC4CC4)c4cccnc43)CC2)c1
pKi [4]: 6.13 | microsomal CLint [1]: 13 µL/min/mg

CC(=O)C1(c2ccccc2)CCN(c2cc(N)ccn2)CC1
microsomal CLint [1]: < 7 µL/min/mg | Emax [5]: 100% | pEC50 (Mu-type opioid receptor): < 5.00 | pEC50 [2]: 6.58 | fold change (FC) [3]: 50

Nc1ccnc(N2CCC(n3c(=O)n(Cc4ccccc4)c4cccnc43)CC2)c1
microsomal CLint [1]: 20 µL/min/mg

Nc1ccnc(N2CCC(n3c(=O)n(-c4ccccc4)c4cccnc43)CC2)c1
pKi [4]: 6.04 | microsomal CLint [1]: 19 µL/min/mg

COc1ccc(C(=O)N(c2cc(C)ccn2)C2CCN(c3cc(N)ccn3)CC2)cc1
microsomal CLint [1]: 12 µL/min/mg

COc1cccc(C(=O)N(c2ccccn2)C2CCN(c3cc(N)ccn3)CC2)c1
pKi [4]: 5.01 | microsomal CLint [1]: 17 µL/min/mg

CCOC(=O)N1CCN(C(=O)C2(c3ccccc3)CCN(c3cc(N)ccn3)CC2)CC1
microsomal CLint [1]: 62 µL/min/mg | pEC50 [2]: 7.62 | fold change (FC) [3]: 17

COc1ccc(C(=O)NC2(c3ccccc3)CCN(c3cc(N)ccn3)CC2)c(OC)c1
microsomal CLint [1]: 43 µL/min/mg | pEC50 [2]: 7.85 | fold change (FC) [3]: 50
